Reference: ChEMBL document CHEMBL4002610, “Design, synthesis and biological activity evaluation of novel 2,6-difluorobenzamide derivatives through FtsZ inhibition” (2017)
Values after ≈ are worked out from the molar mass of the structure shown. Active and inactive are the calls of the source. No cut-off for these calls is given here.

Legend:
[1] = test system: Bacillus subtilis; test: Inhibition of FtsZ in Bacillus subtilis ATCC 9372 assessed as decrease in cell division by measuring cell morphology at 2048 to 4096 ug/ml after 5 hrs by phase-contrast light microscopy
[2] = test system: Pseudomonas aeruginosa; test: Antibacterial activity against Pseudomonas aeruginosa ATCC 27853 after 24 hrs by broth microdilution method; format: functional; details: ATCC 27853, 24 h
How it was run: (§1)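 MIC by standard broth microdilution per NCCLS guidance. Strain panel: B. subtilis ATCC9372 and S. aureus ATCC25923 as standard susceptible strains, S. aureus ATCC29213 as […], S. pyogenes PS as penicillin-susceptible, S. pneumoniae ATCC49619 as standard susceptible, alongside Gram-negative strains.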

[3] = test system: Staphylococcus aureus; test: Antibacterial activity against Staphylococcus aureus ATCC 29213 after 24 hrs by broth microdilution method; format: functional; details: ATCC 29213, 24 h; how it was run: as §1
[4] = test system: Escherichia coli ATCC 25922; test: Inhibition of FtsZ in Escherichia coli ATCC 25922 assessed as decrease in cell division by measuring lowest compound concentration at which bacterial filamentation is observed after 5 hrs by phase-contrast light microscopy
How it was run: (§2)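 Cell division inhibition scored by cell morphology under phase-contrast light microscopy. B. subtilis ATCC9372, E. coli ATCC25922 and S. aureus ATCC25923 were exposed to compound. The lowest concentration giving filamentation (B. subtilis, E. coli) or ballooning (S. aureus) was recorded as the cell division inhibitory concentration.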

[5] = test system: Escherichia coli; test: Antibacterial activity against Escherichia coli ATCC 25922 after 24 hrs by broth microdilution method; format: functional; details: ATCC 25922, 24 h; how it was run: as §1
[6] = test system: Staphylococcus aureus; test: Antibacterial activity against penicillin-resistant Staphylococcus aureus clinical isolate after 24 hrs by broth microdilution method; format: functional
[7] = biological target: T1, Cell division protein FtsZ (Staphylococcus aureus) (UniProt P0A031); test: Inhibition of FtsZ in Staphylococcus aureus ATCC 25923 assessed as decrease in cell division by measuring cell morphology at 2048 to 4096 ug/ml after 5 hrs by phase-contrast light microscopy
T1 sequence (whole entry): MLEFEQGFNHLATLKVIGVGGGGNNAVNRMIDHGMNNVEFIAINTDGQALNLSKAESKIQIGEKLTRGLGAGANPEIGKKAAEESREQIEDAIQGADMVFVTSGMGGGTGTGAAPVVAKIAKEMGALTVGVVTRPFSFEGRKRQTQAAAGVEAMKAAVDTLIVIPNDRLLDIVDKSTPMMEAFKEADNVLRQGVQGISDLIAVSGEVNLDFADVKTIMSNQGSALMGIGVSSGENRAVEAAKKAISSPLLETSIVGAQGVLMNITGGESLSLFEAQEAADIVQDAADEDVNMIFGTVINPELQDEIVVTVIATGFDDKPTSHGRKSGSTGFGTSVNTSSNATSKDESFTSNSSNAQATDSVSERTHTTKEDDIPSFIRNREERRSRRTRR

[8] = test system: Streptococcus pneumoniae; test: Antibacterial activity against Streptococcus pneumoniae ATCC 49619 after 24 hrs by broth microdilution method; format: functional; details: ATCC 49619, 24 h; how it was run: as §1
[9] = test system: Bacillus subtilis; test: Antibacterial activity against Bacillus subtilis ATCC 9372 after 24 hrs by broth microdilution method; format: functional; details: ATCC 9372, 24 h; how it was run: as §1
[10] = test system: Staphylococcus aureus; test: Antibacterial activity against Staphylococcus aureus ATCC 25923 after 24 hrs by broth microdilution method; format: functional; details: ATCC 25923, 24 h; how it was run: as §1
[11] = test system: Streptococcus pyogenes; test: Antibacterial activity against penicillin-susceptible Streptococcus pyogenes after 24 hrs by broth microdilution method; format: functional; how it was run: as §1
[12] = biological target: T1, Cell division protein FtsZ (Staphylococcus aureus); test: Inhibition of FtsZ in Staphylococcus aureus ATCC 25923 assessed as decrease in cell division by measuring lowest compound concentration at which bacterial ballooning is observed after 5 hrs by phase-contrast light microscopy; how it was run: as §2
[13] = test system: Bacillus subtilis; test: Inhibition of FtsZ in Bacillus subtilis ATCC 9372 assessed as decrease in cell division by measuring lowest compound concentration at which bacterial filamentation is observed after 5 hrs by phase-contrast light microscopy; how it was run: as §2

SMILES | inhibition [1] | MIC [2] | MIC [3] | INH [4] | MIC [5] | MIC [6] | inhibition [7] | MIC [8] | MIC [9] | MIC [10] | MIC [11] | INH [12] | INH [13]
NC(=O)c1c(F)ccc(OCCCCCn2cnc3ccccc32)c1F | inactive | 512 mg/L (≈ 1420 µM) | 512 mg/L (≈ 1420 µM) | 512 µg/mL | 1020 mg/L (≈ 2850 µM) | 512 mg/L (≈ 1420 µM) | inactive | 512 mg/L (≈ 1420 µM) | 512 mg/L (≈ 1420 µM) | 512 mg/L (≈ 1420 µM) | 1020 mg/L (≈ 2850 µM) |  | 
NC(=O)c1c(F)ccc(OCCn2cnc3ccccc32)c1F | inactive | 1020 mg/L (≈ 3230 µM) | 512 mg/L (≈ 1610 µM) | 256 µg/mL | 512 mg/L (≈ 1610 µM) | 1020 mg/L (≈ 3230 µM) | inactive | 512 mg/L (≈ 1610 µM) | 1020 mg/L (≈ 3230 µM) | 1020 mg/L (≈ 3230 µM) | 1020 mg/L (≈ 3230 µM) |  | 
NC(=O)c1c(F)ccc(OCc2nc3ccccc3[nH]2)c1F | inactive | 256 mg/L (≈ 844 µM) | 512 mg/L (≈ 1690 µM) | 128 µg/mL | 256 mg/L (≈ 844 µM) | 1020 mg/L (≈ 3380 µM) |  | 256 mg/L (≈ 844 µM) | 1020 mg/L (≈ 3380 µM) | 1020 mg/L (≈ 3380 µM) | 1020 mg/L (≈ 3380 µM) | 512 µg/mL | 
NC(=O)c1c(F)ccc(OCCCCn2cnc3ccccc32)c1F | inactive | 512 mg/L (≈ 1480 µM) | 512 mg/L (≈ 1480 µM) | 512 µg/mL | 1020 mg/L (≈ 2970 µM) | 1020 mg/L (≈ 2970 µM) | inactive | 512 mg/L (≈ 1480 µM) | 512 mg/L (≈ 1480 µM) | 1020 mg/L (≈ 2970 µM) | 1020 mg/L (≈ 2970 µM) |  | 
NC(=O)c1c(F)ccc(OCCCCCCn2cnc3cc([N+](=O)[O-])ccc32)c1F |  | 512 mg/L (≈ 1220 µM) | 512 mg/L (≈ 1220 µM) | 256 µg/mL | 512 mg/L (≈ 1220 µM) | 1020 mg/L (≈ 2450 µM) | inactive | 256 mg/L (≈ 612 µM) | 1020 mg/L (≈ 2450 µM) | 1020 mg/L (≈ 2450 µM) | 512 mg/L (≈ 1220 µM) |  | 64 µg/mL
NC(=O)c1c(F)ccc(OCCCCn2cnc3cc([N+](=O)[O-])ccc32)c1F | inactive | 512 mg/L (≈ 1310 µM) | 256 mg/L (≈ 656 µM) | 256 µg/mL | 512 mg/L (≈ 1310 µM) | 512 mg/L (≈ 1310 µM) | inactive | 128 mg/L (≈ 328 µM) | 64 mg/L (≈ 164 µM) | 1020 mg/L (≈ 2620 µM) | 256 mg/L (≈ 656 µM) | 512 µg/mL | 
